How the values were obtained:
Type in all cases: functional
Onchocerca gutturosa [1] = test: Mean motility score for treated Onchocerca gutturosa involving LLCMK2 feeder cells at a concentration of 3.05*10e-9 M at 2 h
How it was run: (§1)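 Single male O. gutturosa worms (obtained following abattoir slaughter) per well in Eagle's MEM with 10% heat-inactivated fetal calf serum, penicillin, streptomycin, amphotericin B and bicarbonate, over LLCMK2 feeder cells, 5% CO2 in air. Drug dissolved in DMSO; controls received matched DMSO ≤0.016%. Motility scored 0 (immotile) to 10 (maximum control activity) every 30 min to 4.5 h, then days 1, 2, 3, 4, 7.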

Acanthocheilonema viteae = test: anti-filarial Activity was measured against Acanthocheilonema viteae in jirds at 100 mg/kg/day(5 days) dose
How it was run: (§2)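 Jirds with established B. pahangi or A. viteae infections were given drug once daily for 5 days by subcutaneous injection, at the maximum tolerated dose and, where supply allowed, graded lower doses. Tolerance was first checked in noninfected jirds with a single 200 mg/kg oral or subcutaneous dose, watching 72 h for excessive weight loss or death. Macrofilarial suppression was the read-out.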

Onchocerca gutturosa [2] = test: Mean motility score for treated Onchocerca gutturosa involving LLCMK2 feeder cells at a concentration of 1.94*10e-7M at 1.5 h
How it was run: (§3)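 One male O. gutturosa per well over LLCMK2 feeder cells in MEM with 10% heat-inactivated FCS, antibiotics and bicarbonate, 5% CO2; compound introduced in DMSO (≤0.016%, equal DMSO in controls). Motility scored 0 (immotile) to 10 (maximal control activity) every 30 min to 4.5 h, then at 1, 2, 3, 4 and 7 days.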

Onchocerca gutturosa [3] = test: Mean motility score for treated Onchocerca gutturosa involving LLCMK2 feeder cells at a concentration of 3.05*10e-9 M at 0.5 h; how it was run: as §3
Onchocerca gutturosa [4] = test: Mean motility score for treated Onchocerca gutturosa involving LLCMK2 feeder cells at a concentration of 5*10e-5 M at 168 h(O = IMMOTILE); how it was run: as §1
Onchocerca gutturosa [5] = test: Mean motility score for treated Onchocerca gutturosa involving LLCMK2 feeder cells at a concentration of 3.05*10e-9 M at 1 h; how it was run: as §3
Onchocerca gutturosa [6] = test: Mean motility score for treated Onchocerca gutturosa involving LLCMK2 feeder cells at a concentration of 1.94*10e-7M at 24 h; how it was run: as §3
Brugia pahangi = test: anti-filarial Activity was measured against Brugia pahangi in jirds at 100 mg/kg/day(5 days) dose; how it was run: as §2
Onchocerca volvulus [7] = test: Colorimetric quantification of male Onchocerca volvulus viability, expressed as % inhibition of formazan formation at 5*10e-5 M conc. by using tetrazolium Dye MTT assay
How it was run: (§4)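 Male O. volvulus dissected from human nodules within 24 h (kept in medium on ice), cultured without feeder cells in medium with 10% serum; drug from DMSO stock. MTT after 96 h: single worm, 0.5 mg/mL MTT, 30 min at 36.5 °C, formazan dissolved in DMSO 1 h at room temperature, absorbance 490 nm against DMSO blank.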

Onchocerca gutturosa [8] = test: Mean motility score for treated Onchocerca gutturosa involving LLCMK2 feeder cells at a concentration of 1.94*10e-7M at 2 h; how it was run: as §3
Onchocerca gutturosa [9] = test: Mean motility score for treated Onchocerca gutturosa involving LLCMK2 feeder cells at a concentration of 1.21*10e-8M at 1 h; how it was run: as §3
Onchocerca gutturosa [10] = test: Mean motility score for treated Onchocerca gutturosa involving LLCMK2 feeder cells at a concentration of 3.05*10e-9 M at 1.5 h; how it was run: as §3
Onchocerca gutturosa [11] = test: Mean motility score for treated Onchocerca gutturosa involving LLCMK2 feeder cells at a concentration of 3.1*10e-6 M at 168 h; how it was run: as §1
Onchocerca gutturosa [12] = test: Mean motility score for treated Onchocerca gutturosa involving LLCMK2 feeder cells at a concentration of 4.88*10e-8M at 96 h; how it was run: as §1
Onchocerca gutturosa [13] = test: Mean motility score for treated Onchocerca gutturosa involving LLCMK2 feeder cells at a concentration of 1.95*10e-8 M at 72 h; how it was run: as §3
Onchocerca gutturosa [14] = test: Mean motility score for treated Onchocerca gutturosa involving LLCMK2 feeder cells at a concentration of 1.95*10e-8 M at 2 h; how it was run: as §3
Onchocerca gutturosa [15] = test: Mean motility score for treated Onchocerca gutturosa involving LLCMK2 feeder cells at a concentration of 3.1*10e-6 M at 2 h; how it was run: as §1
Onchocerca volvulus [16] = test: Colorimetric quantification of male Onchocerca volvulus viability, expressed as % inhibition of formazan formation at 5*10e-6 M conc. by using tetrazolium Dye MTT assay; how it was run: as §4
Onchocerca gutturosa [17] = test: Mean motility score for treated Onchocerca gutturosa involving LLCMK2 feeder cells at a concentration of 4.88*10e-8M at 72 h; how it was run: as §1
Onchocerca gutturosa [18] = test: Mean motility score for treated Onchocerca gutturosa involving LLCMK2 feeder cells at a concentration of 3.05*10e-8 M at […]; how it was run: as §3
Onchocerca gutturosa [19] = test: Mean motility score for treated Onchocerca gutturosa involving LLCMK2 feeder cells at a concentration of 4.88*10e-8M at 2 h; how it was run: as §1
Onchocerca gutturosa [20] = test: Colorimetric quantification of male Onchocerca gutturosa viability, expressed as % inhibition of formazan formation at 1.95*10e-7 M conc. by using tetrazolium Dye MTT assay
How it was run: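 Single intact male O. gutturosa, cultured with LLCMK2 feeder cells in MEM + 10% heat-inactivated FCS (5% CO2), drug added from DMSO (≤0.016% DMSO in controls). MTT read after 168 h: worm in 0.5 mg/mL MTT, 30 min at 36.5 °C, formazan solubilized in DMSO 1 h at room temperature, absorbance 490 nm vs DMSO blank.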

Onchocerca gutturosa [21] = test: Mean motility score for treated Onchocerca gutturosa involving LLCMK2 feeder cells at a concentration of 1.95*10e-8 M at 2.5 h; how it was run: as §3
Onchocerca gutturosa [22] = test: Mean motility score for treated Onchocerca gutturosa involving LLCMK2 feeder cells at a concentration of 3.1*10e-6 M at 4.5 h; how it was run: as §1
Onchocerca gutturosa [23] = test: Mean motility score for treated Onchocerca gutturosa involving LLCMK2 feeder cells at a concentration of 3.1*10e-6 M at 4 h; how it was run: as §1
Onchocerca gutturosa [24] = test: Mean motility score for treated Onchocerca gutturosa involving LLCMK2 feeder cells at a concentration of 3.05*10e-8 M at 2.5 h; conditions: in the assay text read “3.05*10e-9 M” for “3.05*10e-8 M”; how it was run: as §3
Onchocerca gutturosa [25] = test: (§5) Mean motility score for treated Onchocerca gutturosa involving LLCMK2 feeder cells at a concentration of 1.95*10e-8 M at 0.5 h; how it was run: as §3
Onchocerca gutturosa [26] = test: Mean motility score for treated Onchocerca gutturosa involving LLCMK2 feeder cells at a concentration of 4.88*10e-8M at 3.5 h; how it was run: as §1
Onchocerca gutturosa [27] = test: Mean motility score for treated Onchocerca gutturosa involving LLCMK2 feeder cells at a concentration of 3.05*10e-8 M at 0.5 h; how it was run: as §3
Onchocerca gutturosa [28] = test: Mean motility score for treated Onchocerca gutturosa involving LLCMK2 feeder cells at a concentration of 3.1*10e-6 M at 1 h; how it was run: as §1
Onchocerca gutturosa [29] = test: as §5; how it was run: as §3; remark: listed apart in the source
Onchocerca gutturosa [30] = test: Mean motility score for treated Onchocerca gutturosa involving LLCMK2 feeder cells at a concentration of 4.88*10e-8M at 4 h; how it was run: as §1
Onchocerca gutturosa [31] = test: Mean motility score for treated Onchocerca gutturosa involving LLCMK2 feeder cells at a concentration of 3.1*10e-6 M at 2.5 h; how it was run: as §1

C/C(=N\NC(S)=Nc1ccccc1N)c1ccccn1
Motility (Onchocerca gutturosa [1]): 7.5 | Suppression (Acanthocheilonema viteae): 100% | Motility (Onchocerca gutturosa [2]): 8 | Motility (Onchocerca gutturosa [3]): 8.8 | Motility (Onchocerca gutturosa [4]): 0 | Motility (Onchocerca gutturosa [5]): 8.8 | Motility (Onchocerca gutturosa [6]): 8 | Suppression (Brugia pahangi): 100% | Inhibition (Onchocerca volvulus [7]): 53.8% | Motility (Onchocerca gutturosa [8]): 9 | Motility (Onchocerca gutturosa [9]): 8.5 | Motility (Onchocerca gutturosa [10]): 8.3

C/C(=N\NC(=S)N1CCCCCC1)c1ccccn1
Motility (Onchocerca gutturosa [11]): 0 | Motility (Onchocerca gutturosa [12]): 1.5 | Motility (Onchocerca gutturosa [13]): 1 | Motility (Onchocerca gutturosa [14]): 9.3 | Motility (Onchocerca gutturosa [15]): 9.8 | Inhibition (Onchocerca volvulus [16]): 58.2% | Motility (Onchocerca gutturosa [17]): 3.5 | Motility (Onchocerca gutturosa [18]): 8.5 | Motility (Onchocerca gutturosa [19]): 8.8 | Inhibition (Onchocerca gutturosa [20]): 70.4% | Motility (Onchocerca gutturosa [21]): 9.3 | Motility (Onchocerca gutturosa [22]): 9.5 | Motility (Onchocerca gutturosa [23]): 9 | Motility (Onchocerca gutturosa [24]): 8.3 | Motility (Onchocerca gutturosa [25]): 8.8 | Motility (Onchocerca gutturosa [26]): 8.5 | Motility (Onchocerca gutturosa [27]): 9.8 | Motility (Onchocerca gutturosa [28]): 9.8 | Motility (Onchocerca gutturosa [29]): 8.8 | Motility (Onchocerca gutturosa [30]): 8.8 | Motility (Onchocerca gutturosa [31]): 8.5

Reference: ChEMBL document CHEMBL1125672, “2-acetylpyridine thiosemicarbazones. 13. Derivatives with antifilarial activity” (1991)
